Measured values published in ChEMBL document CHEMBL2203279, “Synthesis and pharmacokinetic profile of rhein- boswellic acid conjugate” (Bioorg Med Chem Lett, 2012).

Columns and labels:
[1] = Drug excretion in po dosed Wistar rat urine assessed as rhein up to 24 hrs; type: ADME, organism-based; conditions: in vivo
In short: (§1)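 Wistar rats given prodrug 2.5 mg in 0.5 mL saline orally after overnight fast; urine and feces collected from metabolic cages at intervals over 24 h and pooled. Urine diluted 10-fold and feces 100-fold in phosphate buffer pH 7.4, then analysed by RP-HPLC for intact prodrug, rhein and boswellic acid as percent.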

Blood [2] = assay: Prodrug conversion in po dosed Wistar rat blood assessed as rhein production from 4 to 7 hrs; type: ADME, organism-based; conditions: in vivo
In short: (§2)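 Overnight-fasted Wistar rats (water allowed) given prodrug 2.5 mg in 0.5 mL saline orally. Blood taken by retro-orbital puncture at intervals over up to 8 h, processed by methanol protein precipitation and centrifugation, and analysed by RP-HPLC for intact prodrug, rhein and boswellic acid, expressed as percent of administered dose.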

Blood [3] = assay: Drug uptake in po dosed Wistar rat blood at 4 hrs; type: ADME, organism-based; conditions: in vivo; in short: as §2
Blood [4] = assay: Drug uptake in po dosed Wistar rat blood at 6 hrs; type: ADME, organism-based; conditions: in vivo; in short: as §2
Stomach = assay: Metabolic stability in rat stomach homogenate; type: ADME, tissue-based; conditions: tissue homogenate
In short: (§3)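 Prodrug solution in buffer (250 µg/mL) added to rat stomach or small intestinal homogenate pre-equilibrated at 37 ± 0.5 °C. Samples taken at intervals, centrifuged, supernatant filtered and analysed by RP-HPLC at 211 nm for residual prodrug and released rhein/boswellic acid. Rate constant from log residual prodrug vs time slope; triplicate, mean rate constant.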

[5] = Chemical stability of the compound in HCl buffer at pH 1.2; type: physicochemical
In short: (§4)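 Prodrug (10 mg) incubated in aqueous buffer (HCl pH 1.2 or phosphate pH 7.4) at 37 ± 0.5 °C, stirred at 100 rpm; aliquots withdrawn with medium replacement at intervals up to 7 h. Residual prodrug and released rhein/boswellic acid quantified by RP-HPLC at 211 nm. First-order rate constant from slope of log residual prodrug vs time; triplicate, mean taken.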

Blood [6] = assay: Drug uptake in po dosed Wistar rat blood at 5 hrs; type: ADME, organism-based; conditions: in vivo; in short: as §2
[7] = Prodrug conversion in phosphate buffer assessed as half life of hydrolysis at pH 7.4; type: physicochemical; in short: as §4
Blood [8] = assay: Drug uptake in po dosed Wistar rat blood at 2 hrs; type: ADME, organism-based; conditions: in vivo; in short: as §2
Plasma = assay: Prodrug conversion in 80% human plasma assessed as half life of hydrolysis; type: ADME, cell-free
In short: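 80% human plasma prepared in 0.05 M phosphate buffer pH 7.4; prodrug methanol stock (250 µg/mL) mixed 1:1 with plasma and incubated at 37 ± 0.5 °C over 7 h. At intervals, centrifuged cold, supernatant protein-precipitated with methanol, recentrifuged, filtered and analysed by RP-HPLC for residual prodrug and released rhein/boswellic acid. Rate constant from log residual prodrug vs time; triplicate.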

[9] = Drug excretion in po dosed Wistar rat urine assessed as boswellic acid up to 24 hrs; type: ADME, organism-based; conditions: in vivo; in short: as §1
[10] = n-Octanol-phosphate buffer partition coefficient, log P of the compound at pH 7.4; type: physicochemical
In short: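 Partition coefficient measured between n-octanol and phosphate buffer pH 7.4, with concentrations read by UV–visible spectrophotometry.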

Blood [11] = assay: Drug uptake in po dosed Wistar rat blood at 7 hrs; type: ADME, organism-based; conditions: in vivo; in short: as §2
Blood [12] = assay: Prodrug conversion in po dosed Wistar rat blood assessed as boswellic acid production from 4 to 7 hrs; type: ADME, organism-based; conditions: in vivo; in short: as §2
Blood [13] = assay: Drug uptake in po dosed Wistar rat blood at 3 hrs; type: ADME, organism-based; conditions: in vivo; in short: as §2
[14] = Drug excretion in po dosed Wistar rat feces assessed as rhein up to 24 hrs; type: ADME, organism-based; conditions: in vivo; in short: as §1
[15] = Drug excretion in po dosed Wistar rat urine up to 24 hrs; type: ADME, organism-based; conditions: read-out: Drug excretion; in short: as §1
[16] = Drug excretion in po dosed Wistar rat feces up to 24 hrs; type: ADME, organism-based; conditions: faeces, read-out: Drug excretion; in short: as §1
[17] = Drug excretion in po dosed Wistar rat feces assessed as boswellic acid up to 24 hrs; type: ADME, organism-based; conditions: in vivo; in short: as §1
Intestine = assay: Prodrug conversion in rat small intestine homogenate assessed as half life of hydrolysis; type: ADME, tissue-based; conditions: tissue homogenate; in short: as §3

| Drug excretion [1] [%] | Drug metabolism (Blood [2]) | Drug uptake (Blood [3]) [%] | Drug uptake (Blood [4]) [%] | Stability (Stomach) | Stability [5] | Drug uptake (Blood [6]) [%] | t1/2 [7] [h] | Drug uptake (Blood [8]) [%] | t1/2 (Plasma) [h] | Drug excretion [9] [%] | logD [10] | Drug uptake (Blood [11]) [%] | Drug metabolism (Blood [12]) | Drug uptake (Blood [13]) [%] | Drug excretion [14] | dose excreted at 24 h [15] [%] | dose excreted at 24 h [16] [%] | Drug excretion [17] [%] | t1/2 (Intestine) [h] | Structure (SMILES) |
| --- | --- | --- | --- | --- | --- | --- | --- | --- | --- | --- | --- | --- | --- | --- | --- | --- | --- | --- | --- | --- |
| 7.1 | Active | 34.5 | 12 | Stable | Stable | 22 | 3.205 | 93.6 | 3.102 | 8.9 | 2.57 | 3.4 | Active | 70.43 | Not Active | 6.2 | 3.1 | 4.59 | 2.672 | CC1(C)CC[C@]2(C)CC[C@]3(C)C(=CC[C@@H]4[C@@]5(C)CC[C@@H](O)[C@](C)(C(=O)Oc6cccc7c6C(=O)c6c(OC(=O)[C@@]8(C)[C@H](O)CC[C@@]9(C)[C@H]8CC[C@]8(C)[C@@H]9CC=C9[C@@H]%10CC(C)(C)CC[C@]%10(C)CC[C@]98C)cc(C(=O)O)cc6C7=O)[C@@H]5CC[C@]43C)[C@@H]2C1 |
|  |  |  |  |  |  |  |  |  |  |  | 0.24 |  |  |  |  |  |  |  |  | O=C(O)c1cc(O)c2c(c1)C(=O)c1cccc(O)c1C2=O [RHEIN] |
